ChEMBL document CHEMBL3108761, “Phenanthroline-2,9-bistriazoles as selective G-quadruplex ligands” (Eur J Med Chem, 2014)
Activity calls are given as the source filed them. The rule behind the calls is not given here.

Legend:
[1] = species: Homo sapiens; assay: Binding affinity to hairpin 5'-FAM-TATAGCTATAT7ATAGCTATA-TAMRA-3' (unknown origin) assessed as melting temperature at 0.5 uM by FRET assay
In short: (§1)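 K+ buffer: 10 mM KCl, 100 mM LiCl, 10 mM cacodylate, pH 7.3. FAM/TAMRA dual-labelled probes were diluted to 400 nM, annealed at 85 °C for 10 min and cooled to room temperature, then mixed with ligand at the stated concentration. FAM was excited at 492 nm and read at 516 nm every 0.5 °C from 25 to 100 °C, with a 30 s hold before each reading. ΔTm was taken against a buffer-only control, in triplicate.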

[2] = species: Homo sapiens; assay: Binding affinity to c-KIT G-quadruplex 5'-FAM-G3CG3CGCGAG3AG4-TAMRA-3' (unknown origin) assessed as melting temperature at 2 uM by FRET assay; in short: as §1
[3] = species: Homo sapiens; assay: Binding affinity to c-KIT G-quadruplex 5'-FAM-G3CG3CGCGAG3AG4-TAMRA-3' (unknown origin) assessed as melting temperature at 0.5 uM by FRET assay; in short: as §1
[4] = species: Homo sapiens; assay: Binding affinity to human telomeric 5'-FAMd(G3[T2AG3]3)-TAMRA-3' assessed as melting temperature at 2 uM by FRET assay; in short: as §1
[5] = species: Homo sapiens; assay: Binding affinity to human telomeric 5'-FAMd(G3[T2AG3]3)-TAMRA-3' assessed as melting temperature at 0.5 uM by FRET assay; in short: as §1
[6] = species: Homo sapiens; assay: Ratio of Kd for c-KIT G-quadruplex 5'-biotin-d[T9G3CG3CGCGAG3AG4]-3' (unknown origin) to Kd for human telomeric 5'-biotin-d[T7(T2AG3)4]-3'
[7] = Binding affinity to human telomeric 5'-biotin-d[T7(T2AG3)4]-3' assessed as dissociation constant (KD) by surface plasmon resonance assay
In short: (§2)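 Biotinylated DNA was annealed in 20 mM Tris-HCl, 200 mM KCl, pH 7.4, and captured on a streptavidin chip at ~400 RU. Running buffer: 20 mM KH2PO4, 150 mM KCl, 0.005% P20, 0.5 mM EDTA, pH 7.4. Ligand at 10–1000 nM was injected for 120 s in random order, with blank flow-cell subtraction. KD came from a steady-state affinity fit of Req against concentration; "not detected" means no significant binding at 1 µM.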

[8] = species: Homo sapiens; assay: Binding affinity to hairpin 5'-FAM-TATAGCTATAT7ATAGCTATA-TAMRA-3' (unknown origin) assessed as melting temperature at 1 uM by FRET assay; in short: as §1
[9] = species: Homo sapiens; assay: Binding affinity to human telomeric 5'-FAMd(G3[T2AG3]3)-TAMRA-3' assessed as melting temperature at 1 uM by FRET assay; in short: as §1
[10] = species: Homo sapiens; assay: Binding affinity to c-KIT G-quadruplex 5'-FAM-G3CG3CGCGAG3AG4-TAMRA-3' (unknown origin) assessed as melting temperature at 1 uM by FRET assay; in short: as §1
[11] = Binding affinity to hairpin 5'-biotin-d[T10ATAGCTATAT7ATAGCTATA]-3' (unknown origin) assessed as dissociation constant by surface plasmon resonance assay; design: species or system Homo sapiens; in short: as §2
[12] = Binding affinity to c-KIT G-quadruplex 5'-biotin-d[T9G3CG3CGCGAG3AG4]-3' (unknown origin) assessed as dissociation constant by surface plasmon resonance assay; design: species or system Homo sapiens; in short: as §2
[13] = species: Homo sapiens; assay: Binding affinity to hairpin 5'-biotin-d[T10ATAGCTATAT7ATAGCTATA]-3' (unknown origin) assessed as melting temperature at 1 uM by surface plasmon resonance assay; in short: as §2
[14] = species: Homo sapiens; assay: Binding affinity to human telomeric 5'-FAMd(G3[T2AG3]3)-TAMRA-3' in Na+ solution assessed as melting temperature at 2 uM by FRET assay
In short: (§3)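 Telomeric FRET probe in Na+ buffer: 100 mM NaCl, 10 mM LiCl, 10 mM cacodylate, pH 7.3. Probe was diluted to 400 nM and annealed at 85 °C for 10 min, then cooled to room temperature; ligand was added at the stated concentration. Emission at 516 nm (excitation 492 nm) was read in 0.5 °C steps from 25 to 100 °C, with a 30 s hold per step. ΔTm versus buffer control, triplicate.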

[15] = species: Homo sapiens; assay: Binding affinity to human telomeric 5'-FAMd(G3[T2AG3]3)-TAMRA-3' in Na+ solution assessed as melting temperature at 0.5 uM by FRET assay; in short: as §3
[16] = species: Homo sapiens; assay: Binding affinity to human telomeric 5'-FAMd(G3[T2AG3]3)-TAMRA-3' in Na+ solution assessed as melting temperature at 1 uM by FRET assay; in short: as §3
[17] = species: Homo sapiens; assay: Binding affinity to human telomeric 5'-AG3(T2AG3)3-3' by circular dichroism spectroscopy
In short: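 DNA at 2 µM final in 10 mM Tris-HCl, 100 mM KCl, pH 7.4 was annealed at 95 °C for 10 min and slowly cooled. Ligand was then added at several final concentrations. Spectra were recorded from 220 to 320 nm in a 5 mm cell at 25 °C, averaged over five scans and buffer-corrected, to assess whether the G-quadruplex fold was retained.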

[18] = species: Homo sapiens; assay: Displacement of thiazole orange from 5'-CA2TCG2ATCGA2T2CGATC2GAT2G-3' (unknown origin) assessed as reduction of fluorescence at 2.5 uM by G4-FID assay
In short: (§4)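 Done at 20 °C in 10 mM sodium cacodylate pH 7.3 with 100 mM KCl; 22AG was also run with 100 mM NaCl. 0.25 µM prefolded DNA carried thiazole orange: 0.50 µM for 22AG and c-KIT, 0.75 µM for ds26. Ligand was titrated from 0.2 to 10 equivalents, with 3 min equilibration per step. Displacement = 100 − (FA/FA0 × 100), from emission area 510–750 nm (excitation 501 nm). DC50 was taken as 50% displacement; otherwise the displacement at 2.5 µM ligand is given.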

[19] = species: Homo sapiens; assay: Displacement of thiazole orange from human telomeric 5'-AG3(T2AG3)3-3' (unknown origin) assessed as reduction of fluorescence at 2.5 uM by G4-FID assay; in short: as §4
[20] = species: Homo sapiens; assay: Displacement of thiazole orange from human telomeric 5'-AG3(T2AG3)3-3' (unknown origin) in Na+ solution assessed as reduction of fluorescence by G4-FID assay; in short: as §4
[21] = species: Homo sapiens; assay: Displacement of thiazole orange from human telomeric 5'-AG3(T2AG3)3-3' (unknown origin) in K+ solution assessed as reduction of fluorescence by G4-FID assay; in short: as §4
[22] = species: Homo sapiens; assay: Displacement of thiazole orange from c-KIT G-quadruplex 5'-G3CG3CGCGAG3AG4-3' (unknown origin) assessed as reduction of fluorescence by G4-FID assay; in short: as §4
[23] = species: Homo sapiens; assay: Binding affinity to c-KIT G-quadruplex 5'-G3CG3CGCGAG3AG4-3' (unknown origin) by circular dichroism spectroscopy

Structure (SMILES)	ΔTm [1]	ΔTm [2]	ΔTm [3]	ΔTm [4]	ΔTm [5]	Ratio [6]	Kd [7]	ΔTm [8]	ΔTm [9]	ΔTm [10]	Kd [11]	Kd [12]	inhibition [13]	ΔTm [14]	ΔTm [15]	ΔTm [16]	also measured
CC(C)/N=C(/NCCCCn1cc(-c2ccc3ccc4ccc(-c5cn(CCCCN/C(=N\C(C)C)NC(C)C)nn5)nc4c3n2)nn1)NC(C)C	0.8 °C	15.9 °C	10.3 °C	18.1 °C	5.1 °C	2	176 nM	1.3 °C	15.1 °C	13.9 °C	–	35 nM	inactive	–	–	–	–
NCCn1cc(-c2ccc3ccc4ccc(-c5cn(CCN)nn5)nc4c3n2)nn1	0.4 °C	6.2 °C	3.7 °C	6.8 °C	4.4 °C	2	139 nM	0.6 °C	5.5 °C	4.9 °C	1180 nM	47 nM	–	–	–	–	–
NCCCn1cc(-c2ccc3ccc4ccc(-c5cn(CCCN)nn5)nc4c3n2)nn1	1.1 °C	13.9 °C	9.8 °C	16.1 °C	10.3 °C	2	75 nM	1.2 °C	13.3 °C	11.8 °C	914 nM	45 nM	–	11.9 °C	5.1 °C	8.4 °C	–
CC(C)/N=C(/NCCn1cc(-c2ccc3ccc4ccc(-c5cn(CCN/C(=N\C(C)C)NC(C)C)nn5)nc4c3n2)nn1)NC(C)C	0.7 °C	12.5 °C	7.4 °C	13.6 °C	4.2 °C	13	567 nM	1.1 °C	9.7 °C	10.4 °C	–	40 nM	inactive	–	–	–	–
C[n+]1ccc(-c2c3nc(c(-c4cc[n+](C)cc4)c4ccc([nH]4)c(-c4cc[n+](C)cc4)c4ccc([nH]4)c(-c4cc[n+](C)cc4)c4nc2C=C4)C=C3)cc1	9.3 °C	–	> 25 °C	> 35 °C	19.7 °C	–	–	14.8 °C	23.1 °C	> 25 °C	–	–	–	–	–	–	–
CC(C)/N=C(/NCCCn1cc(-c2ccc3ccc4ccc(-c5cn(CCCN/C(=N\C(C)C)NC(C)C)nn5)nc4c3n2)nn1)NC(C)C	0.7 °C	14.6 °C	8.3 °C	14.5 °C	3.2 °C	13	440 nM	1.3 °C	9.5 °C	12 °C	–	33 nM	inactive	8.8 °C	2.8 °C	4.3 °C	–

More lines, main results first:

ΔTm [1]	ΔTm [2]	ΔTm [3]	ΔTm [4]	ΔTm [5]	Ratio [6]	Kd [7]	ΔTm [8]	ΔTm [9]	ΔTm [10]	Kd [11]	Kd [12]	inhibition [13]	ΔTm [14]	ΔTm [15]	ΔTm [16]	Structure (SMILES)	also measured
1.2 °C	16.4 °C	11 °C	18.9 °C	11 °C	2	75 nM	2.5 °C	15 °C	13.9 °C	1120 nM	50 nM	–	–	–	–	N=C(N)NCCn1cc(-c2ccc3ccc4ccc(-c5cn(CCNC(=N)N)nn5)nc4c3n2)nn1	–
1 °C	15.2 °C	11.1 °C	15.8 °C	10.1 °C	2	115 nM	1.3 °C	12.9 °C	13.6 °C	1060 nM	50 nM	–	–	–	–	NCCCCn1cc(-c2ccc3ccc4ccc(-c5cn(CCCCN)nn5)nc4c3n2)nn1	–
1.7 °C	18.5 °C	13.8 °C	21.8 °C	12.2 °C	2	61 nM	3.7 °C	17.3 °C	16.8 °C	1020 nM	29 nM	–	–	–	–	N=C(N)NCCCCn1cc(-c2ccc3ccc4ccc(-c5cn(CCCCNC(=N)N)nn5)nc4c3n2)nn1	–
1.6 °C	18.4 °C	11.4 °C	22 °C	12.2 °C	2	57 nM	2.8 °C	18 °C	16.1 °C	1060 nM	28 nM	–	16.4 °C	6.6 °C	11.4 °C	N=C(N)NCCCn1cc(-c2ccc3ccc4ccc(-c5cn(CCCNC(=N)N)nn5)nc4c3n2)nn1	Activity [17]: Active; inhibition [18]: 21%; inhibition [19]: 47%; Q50 [20]: > 2.5 µM; Q50 [21]: 0.94 µM; Q50 [22]: 0.25 µM; Activity [23]: Active
